Measured values taken from ChEMBL document CHEMBL4017489, “Design, Synthesis, and Evaluation of New Selective NM23-H2 Binders as c-MYC Transcription Inhibitors via Disruption of the NM23-H2/G-Quadruplex Interaction” (J Med Chem, 2017).

How the values were obtained:
Assay type in all cases: functional
SiHa [1] = assay: Induction of apoptosis in human SiHa cells assessed as necrotic cells at 1 uM after 48 hrs by Annexin V-FITC/propidium iodide based flow cytometric analysis (reference value: 0.3%)
SiHa [2] = assay: Cell cycle arrest in human SiHa cells assessed as accumulation at S phase at 2 uM after 3 hrs by propidium iodide staining based flow cytometry (reference value: 13%)
Method in brief: (§1)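 SiHa cells (2.0 × 10^5 per well) plated 24 h, then exposed to 2 μM compound or left untreated for 3, 6, 9, 12, 24, 36 or 48 h. Cells washed in PBS, fixed overnight in ice-cold 70% ethanol, treated with 20 μg/mL RNase A for 30 min at 37 °C, stained with PI, and read by flow cytometry at 488 nm. Phase percentages compared with untreated control; at least three experiments.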

SiHa [3] = assay: Antitumor activity against human SiHa cells xenografted in BALB/C nude mouse assessed as tumor weight at 5 mg/kg, ip administered daily after 3 weeks (reference value: 511.6 mg)
SiHa [4] = assay: Cell cycle arrest in human SiHa cells assessed as accumulation at S phase at 2 uM after 36 hrs by propidium iodide staining based flow cytometry (reference value: 13 %); method in brief: as §1

`CN(C)CCCNc1cc2nc3n(c(=O)c2cc1F)CC/C3=C\c1ccc(OCc2ccccc2)cc1O` gave an Activity (SiHa [1]) of 1.3%, an Activity (SiHa [2]) of 11% and an Activity (SiHa [3]) of 180.1 mg. For the same compound, the Activity (SiHa [4]) was 0%.
